Assay results reported in ChEMBL document CHEMBL4373711, “Development of 3,5-Dinitrophenyl-Containing 1,2,4-Triazoles and Their Trifluoromethyl Analogues as Highly Efficient Antitubercular Agents Inhibiting Decaprenylphosphoryl-β-d-ribofuranose 2'-Oxidase” (J Med Chem, 2019).
Values after ≈ are worked out from the molar mass of the structure shown. Active and inactive are the calls of the source. The calls are words filed in the database; no cut-off is given here.

Assays:
[1] = tested on: Mycobacterium tuberculosis; assay: Antimycobacterial activity against XDR Mycobacterium tuberculosis Praha 131 after 21 days; type: functional; conditions: Praha 131, 504 h
Summary of the method: (§1)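 M. tuberculosis strains (H37Rv and clinical MDR/XDR isolates) tested by microdilution in Šula's semisynthetic medium. Compounds were dissolved in DMSO and tested at 32 to 0.03 µM in twofold steps. Inoculum was a 1.0 McFarland suspension diluted 10-3. Plates were incubated at 37 °C and read at 14 and 21 days.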

[2] = tested on: Mycobacterium tuberculosis; assay: Antimycobacterial activity against XDR Mycobacterium tuberculosis Praha 131 after 14 days; type: functional; conditions: Praha 131, 336 h; summary of the method: as §1
Mycobacterium kansasii [3] = assay: Antimycobacterial activity against Mycobacterium kansasii 6509/96 after 14 days; type: functional; conditions: 6509/96, 336 h
Summary of the method: (§2)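 Microdilution in Šula's semisynthetic medium; compounds in DMSO at 32–0.03 µM. Inoculum from 1.0 McFarland suspension diluted 10-4. […] Isoniazid and rifampicin as reference drugs.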

A-431 = assay: Cytotoxicity against human A431 cells assessed as reduction in cell viability after 48 hrs by CellTiter 96 aqueous one solution assay; type: cell-based; conditions: A-431, 48 h
Mycobacterium avium [4] = assay: Antimycobacterial activity against Mycobacterium avium CNCTC My 330/88 after 14 days; type: functional; conditions: CNCTC My 330/88, 336 h
Summary of the method: (§3)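 M. avium was tested by microdilution in Šula's semisynthetic medium, with compounds dissolved in DMSO and serially diluted from 1000 down to 1. Inoculum was a 1.0 McFarland suspension diluted 10-5. Plates were incubated at 37 °C and read at 14 and 21 days. […] Isoniazid and rifampicin served as standards.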

Mycobacterium kansasii [5] = assay: Antimycobacterial activity against Mycobacterium kansasii 6509/96 after 7 days; type: functional; conditions: 6509/96, 168 h; summary of the method: as §2
[6] = Cytotoxicity against human A431 cells assessed as cell viability at 30 uM after 48 hrs by CellTiter 96 aqueous one solution assay relative to control; type: cell-based, A-431; conditions: read-out: Activity
Summary of the method: (§4)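 HepG2 (DMEM, 10% FBS, 1 mM pyruvate) or A431 (DMEM, 10% FBS) seeded 10,000 cells/well, 24 h at 37 °C, 5% CO2, then 30 µM compound for 48 h. MTS reagent 60 min, absorbance 490 nm, background subtracted; 0.1% DMSO vehicle = 100%, 10% SDS = 0% viability.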

Lichtheimia corymbifera = assay: Antifungal activity against Lichtheimia corymbifera CCM 8077 at highest concentration measured after 24 to 48 hrs by alamar blue dye based broth microdilution assay; type: functional, organism-based
Staphylococcus aureus [7] = assay: Antibacterial activity against methicillin-resistant Staphylococcus aureus subsp. aureus ATCC 43300 CCM 4750 at highest concentration measured after 24 to 48 hrs by alamar blue dye based broth microdilution assay; type: functional, organism-based
Candida albicans = assay: Antifungal activity against Candida albicans ATCC 24433 CCM 8320 at highest concentration measured after 24 to 48 hrs by alamar blue dye based broth microdilution assay; type: functional, organism-based
Aspergillus flavus = assay: Antifungal activity against Aspergillus flavus CCM 8363 at highest concentration measured after 24 to 48 hrs by alamar blue dye based broth microdilution assay; type: functional, organism-based
[8] = tested on: Staphylococcus epidermidis; assay: Antibacterial activity against Staphylococcus epidermidis at highest concentration measured after 24 to 48 hrs by alamar blue dye based broth microdilution assay; type: functional, organism-based
Pseudomonas aeruginosa = assay: Antibacterial activity against Pseudomonas aeruginosa ATCC 27853 CCM 3955 at highest concentration measured after 24 to 48 hrs by alamar blue dye based broth microdilution assay; type: functional, organism-based
Staphylococcus aureus [9] = assay: Antibacterial activity against Staphylococcus aureus subsp. aureus ATCC 29213 CCM 4223 at highest concentration measured after 24 to 48 hrs by alamar blue dye based broth microdilution assay; type: functional, organism-based
Aspergillus fumigatus = assay: Antifungal activity against Aspergillus fumigatus ATCC 204305 at highest concentration measured after 24 to 48 hrs by alamar blue dye based broth microdilution assay; type: functional, organism-based
Serratia marcescens = assay: Antibacterial activity against Serratia marcescens at highest concentration measured after 24 to 48 hrs by alamar blue dye based broth microdilution assay; type: functional, organism-based
Enterococcus faecalis = assay: Antibacterial activity against Enterococcus faecalis ATCC 29212 CCM 4224 at highest concentration measured after 24 to 48 hrs by alamar blue dye based broth microdilution assay; type: functional, organism-based
[10] = tested on: Mycobacterium tuberculosis; assay: Antimycobacterial activity against Mycobacterium tuberculosis H37Rv CNCTC My 331/88 after 21 days; type: functional; conditions: H37Rv CNCTC My 331/88, 504 h; summary of the method: as §1
Mycobacterium avium [11] = assay: Antimycobacterial activity against Mycobacterium avium CNCTC My 330/88 after 21 days; type: functional; conditions: CNCTC My 330/88, 504 h; summary of the method: as §3
Mycobacterium kansasii [12] = assay: Antimycobacterial activity against Mycobacterium kansasii CNCTC My 235/80 after 14 days; type: functional; conditions: CNCTC My 235/80, 336 h; summary of the method: as §2
[13] = tested on: Mycobacterium tuberculosis; assay: Antimycobacterial activity against Mycobacterium tuberculosis H37Rv CNCTC My 331/88 after 14 days; type: functional; conditions: H37Rv CNCTC My 331/88, 336 h; summary of the method: as §1
Mycobacterium kansasii [14] = assay: Antimycobacterial activity against Mycobacterium kansasii CNCTC My 235/80 after 7 days; type: functional; conditions: CNCTC My 235/80, 168 h; summary of the method: as §2
Candida tropicalis = assay: Antifungal activity against Candida tropicalis ATCC 750 CCM 8264 at highest concentration measured after 24 to 48 hrs by alamar blue dye based broth microdilution assay; type: functional, organism-based
Mycobacterium kansasii [15] = assay: Antimycobacterial activity against Mycobacterium kansasii 6509/96 after 21 days; type: functional; conditions: 6509/96, 504 h; summary of the method: as §2
Escherichia coli = assay: Antibacterial activity against Escherichia coli ATCC 25922 CCM 3954 at highest concentration measured after 24 to 48 hrs by alamar blue dye based broth microdilution assay; type: functional, organism-based
Mycobacterium kansasii [16] = assay: Antimycobacterial activity against Mycobacterium kansasii CNCTC My 235/80 after 21 days; type: functional; conditions: CNCTC My 235/80, 504 h; summary of the method: as §2
[17] = tested on: Trichophyton interdigitale; assay: Antifungal activity against Trichophyton interdigitale ATCC 9533 CCM 8377 at highest concentration measured after 72 to 120 hrs by alamar blue dye based broth microdilution assay; type: functional
Klebsiella pneumoniae = assay: Antibacterial activity against Klebsiella pneumoniae at highest concentration measured after 24 to 48 hrs by alamar blue dye based broth microdilution assay; type: functional, organism-based
Pichia kudriavzevii = assay: Antifungal activity against Candida krusei ATCC 6258 CCM8271 at highest concentration measured after 24 to 48 hrs by alamar blue dye based broth microdilution assay; type: functional, organism-based
[18] = Cytotoxicity against human HepG2 cells assessed as cell viability at 30 uM after 48 hrs by CellTiter 96 aqueous one solution assay relative to control; type: cell-based; conditions: read-out: Activity; summary of the method: as §4
HepG2 = assay: Cytotoxicity against human HepG2 cells assessed as reduction in cell viability after 48 hrs by CellTiter 96 aqueous one solution assay; type: cell-based; conditions: HepG2, 48 h
Candida parapsilosis = assay: Antifungal activity against Candida parapsilosis ATCC 22019 CCM 8260 at highest concentration measured after 24 to 48 hrs by alamar blue dye based broth microdilution assay; type: functional, organism-based
[19] = Genotoxicity in Salmonella typhimurium TA100 at 30 uM in presence of rat liver S9 fraction by Ames test; type: toxicity, subcellular; conditions: salmonella enterica subsp. enterica serovar typhimurium, s9, 30 µM
Summary of the method: (§5)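 Microplate fluctuation Ames reverse-mutation test following kit instructions; TA98 detects frameshift and TA100 base-exchange mutations. Compound at 30 µM final with Aroclor-1254-induced rat liver S9 plus cofactors.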

[20] = Genotoxicity in Salmonella typhimurium TA98 at 30 uM in presence of rat liver S9 fraction by Ames test; type: toxicity, subcellular; conditions: salmonella enterica subsp. enterica serovar typhimurium, s9, 30 µM; summary of the method: as §5

SMILES	MIC99 [1] [µM]	MIC99 [2] [µM]	MIC99 (Mycobacterium kansasii [3]) [µM]	IC50 (A-431) [µM]	MIC99 (Mycobacterium avium [4]) [µM]	MIC99 (Mycobacterium kansasii [5]) [µM]	viability at 48 h, 30 µM [6] [%]	Activity (Lichtheimia corymbifera)	Activity (Staphylococcus aureus [7])	Activity (Candida albicans)	Activity (Aspergillus flavus)	Activity [8]	Activity (Pseudomonas aeruginosa)	Activity (Staphylococcus aureus [9])	Activity (Aspergillus fumigatus)	Activity (Serratia marcescens)	Activity (Enterococcus faecalis)	MIC99 [10] [µM]	MIC99 (Mycobacterium avium [11]) [µM]	MIC99 (Mycobacterium kansasii [12]) [µM]	other results
CCn1c(SCc2ccccc2)nnc1-c1cc([N+](=O)[O-])cc([N+](=O)[O-])c1	0.03 (≈ 0.0116 µg/mL)	0.03 (≈ 0.0116 µg/mL)	0.03 (≈ 0.0116 µg/mL)	> 30	250 (≈ 96.4 µg/mL)	0.03 (≈ 0.0116 µg/mL)	90	inactive	inactive	inactive	inactive	inactive	inactive	inactive	inactive	inactive	inactive	0.03 (≈ 0.0116 µg/mL)	250 (≈ 96.4 µg/mL)	0.03 (≈ 0.0116 µg/mL)	MIC99 [13]: 0.03 µM (≈ 0.0116 µg/mL); MIC99 (Mycobacterium kansasii [14]): 0.03 µM (≈ 0.0116 µg/mL); Activity (Candida tropicalis): inactive; MIC99 (Mycobacterium kansasii [15]): 0.03 µM (≈ 0.0116 µg/mL); Activity (Escherichia coli): inactive; MIC99 (Mycobacterium kansasii [16]): 0.03 µM (≈ 0.0116 µg/mL); Activity [17]: inactive; Activity (Klebsiella pneumoniae): inactive; Activity (Pichia kudriavzevii): inactive; viability at 48 h, 30 µM [18]: 156%; IC50 (HepG2): > 30 µM; Activity (Candida parapsilosis): inactive
O=[N+]([O-])c1cc(CSc2nnc(-c3ccccc3)n2Cc2ccccc2)cc([N+](=O)[O-])c1	4 (≈ 1.79 µg/mL)	2 (≈ 0.895 µg/mL)	8 (≈ 3.58 µg/mL)	> 30	> 1000	2 (≈ 0.895 µg/mL)	69	inactive	inactive	inactive	inactive	inactive	inactive	inactive	inactive	inactive	inactive	4 (≈ 1.79 µg/mL)	> 1000	4 (≈ 1.79 µg/mL)	MIC99 [13]: 4 µM (≈ 1.79 µg/mL); MIC99 (Mycobacterium kansasii [14]): 2 µM (≈ 0.895 µg/mL); Activity (Candida tropicalis): inactive; MIC99 (Mycobacterium kansasii [15]): 8 µM (≈ 3.58 µg/mL); Activity (Escherichia coli): inactive; MIC99 (Mycobacterium kansasii [16]): 8 µM (≈ 3.58 µg/mL); Activity [17]: inactive; Activity (Klebsiella pneumoniae): inactive; Activity (Pichia kudriavzevii): inactive; viability at 48 h, 30 µM [18]: 107%; IC50 (HepG2): > 30 µM; Activity (Candida parapsilosis): inactive
O=[N+]([O-])c1cc(-c2nnc(SCc3ccc(Cl)cc3)n2Cc2ccccc2)cc([N+](=O)[O-])c1	0.25 (≈ 0.12 µg/mL)	0.125 (≈ 0.0602 µg/mL)	0.125 (≈ 0.0602 µg/mL)	> 30	62 (≈ 29.9 µg/mL)	0.06 (≈ 0.0289 µg/mL)	95	inactive	inactive	inactive	inactive	inactive	inactive	inactive	inactive	inactive	inactive	0.25 (≈ 0.12 µg/mL)	62 (≈ 29.9 µg/mL)	0.25 (≈ 0.12 µg/mL)	Activity [19]: Non-Toxic; MIC99 [13]: 0.125 µM (≈ 0.0602 µg/mL); Activity [20]: Toxic; MIC99 (Mycobacterium kansasii [14]): 0.125 µM (≈ 0.0602 µg/mL); Activity (Candida tropicalis): inactive; MIC99 (Mycobacterium kansasii [15]): 0.125 µM (≈ 0.0602 µg/mL); Activity (Escherichia coli): inactive; MIC99 (Mycobacterium kansasii [16]): 0.5 µM (≈ 0.241 µg/mL); Activity [17]: inactive; Activity (Klebsiella pneumoniae): inactive; Activity (Pichia kudriavzevii): inactive; viability at 48 h, 30 µM [18]: 105%; IC50 (HepG2): > 30 µM; Activity (Candida parapsilosis): inactive
Nc1ccc2cc3ccccc3cc2c1 [2-AMINOANTHRACENE]																					Activity [19]: Toxic; Activity [20]: Toxic
